Experimental data taken from ChEMBL document CHEMBL4400539, “Discovery of a Novel Chemotype of Histone Lysine Methyltransferase EHMT1/2 (GLP/G9a) Inhibitors: Rational Design, Synthesis, Biological Evaluation, and Co-crystal Structure” (J Med Chem, 2019).
Calls of active or inactive are those of the source. No cut-off for these calls is given here.

Legend:
MCF7 = assay: Cytotoxicity against human MCF7 cells assessed as reduction in cell viability at 0.05 to 50 uM after 48 to 72 hrs by MTT assay; assay type: cell-based; details: mcf7, 50 µM
Procedure, shortened: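 MCF-7, MDA-MB-231 and U-343 cells exposed 24, 48 and 72 h to 0.05, 0.5, 5 and 50 μM compound; viability by MTT reduction to formazan versus vehicle; mean ± SD of at least three independent experiments.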

[1] = target: T1, Lysine-specific demethylase 4A (Homo sapiens) (UniProt O75164); assay: Inhibition of recombinant human JMJD2A at 10 to 25 uM using biotinylated-Histone H3 peptide (1 to 21 residues) as substrate preincubated for 30 mins followed by substrate addition and measured after 60 mins in presence of SAM by AlphaLISA assay relative to control
T1 sequence (whole entry): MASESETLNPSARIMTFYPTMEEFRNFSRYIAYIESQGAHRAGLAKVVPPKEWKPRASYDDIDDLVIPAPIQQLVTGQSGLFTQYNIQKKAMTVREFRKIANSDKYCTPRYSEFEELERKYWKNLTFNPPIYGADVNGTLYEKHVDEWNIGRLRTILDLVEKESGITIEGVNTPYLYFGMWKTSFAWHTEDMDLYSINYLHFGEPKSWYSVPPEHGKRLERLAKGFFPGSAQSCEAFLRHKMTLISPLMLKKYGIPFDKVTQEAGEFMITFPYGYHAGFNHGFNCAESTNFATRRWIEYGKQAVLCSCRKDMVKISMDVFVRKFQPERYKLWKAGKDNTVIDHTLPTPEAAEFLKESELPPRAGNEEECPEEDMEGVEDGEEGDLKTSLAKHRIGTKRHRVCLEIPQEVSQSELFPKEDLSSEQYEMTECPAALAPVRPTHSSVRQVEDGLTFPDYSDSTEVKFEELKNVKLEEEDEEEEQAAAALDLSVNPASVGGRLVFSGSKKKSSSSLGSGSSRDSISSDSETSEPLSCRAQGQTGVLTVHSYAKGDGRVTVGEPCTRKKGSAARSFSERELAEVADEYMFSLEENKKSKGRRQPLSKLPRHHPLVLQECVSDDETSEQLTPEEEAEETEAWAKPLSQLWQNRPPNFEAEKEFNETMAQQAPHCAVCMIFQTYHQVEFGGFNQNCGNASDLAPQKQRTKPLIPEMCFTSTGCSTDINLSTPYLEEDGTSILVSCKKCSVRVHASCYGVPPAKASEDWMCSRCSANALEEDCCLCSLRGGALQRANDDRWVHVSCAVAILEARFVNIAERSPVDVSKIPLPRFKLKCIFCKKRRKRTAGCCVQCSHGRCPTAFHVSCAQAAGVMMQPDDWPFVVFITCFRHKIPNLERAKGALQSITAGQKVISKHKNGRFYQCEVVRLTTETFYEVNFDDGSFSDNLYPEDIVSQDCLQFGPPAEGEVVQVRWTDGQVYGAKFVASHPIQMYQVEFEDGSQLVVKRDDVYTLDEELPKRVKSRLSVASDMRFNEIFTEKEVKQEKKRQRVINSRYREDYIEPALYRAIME

[2] = target: T2, Histone-lysine N-methyltransferase EHMT2 (Homo sapiens, UniProt Q96KQ7); assay: Binding affinity to human His-tagged G9a expressed in Escherichia coli Rosetta (DE3) after 30 mins by MST binding assay
T2 sequence (Q96KQ7 whole entry): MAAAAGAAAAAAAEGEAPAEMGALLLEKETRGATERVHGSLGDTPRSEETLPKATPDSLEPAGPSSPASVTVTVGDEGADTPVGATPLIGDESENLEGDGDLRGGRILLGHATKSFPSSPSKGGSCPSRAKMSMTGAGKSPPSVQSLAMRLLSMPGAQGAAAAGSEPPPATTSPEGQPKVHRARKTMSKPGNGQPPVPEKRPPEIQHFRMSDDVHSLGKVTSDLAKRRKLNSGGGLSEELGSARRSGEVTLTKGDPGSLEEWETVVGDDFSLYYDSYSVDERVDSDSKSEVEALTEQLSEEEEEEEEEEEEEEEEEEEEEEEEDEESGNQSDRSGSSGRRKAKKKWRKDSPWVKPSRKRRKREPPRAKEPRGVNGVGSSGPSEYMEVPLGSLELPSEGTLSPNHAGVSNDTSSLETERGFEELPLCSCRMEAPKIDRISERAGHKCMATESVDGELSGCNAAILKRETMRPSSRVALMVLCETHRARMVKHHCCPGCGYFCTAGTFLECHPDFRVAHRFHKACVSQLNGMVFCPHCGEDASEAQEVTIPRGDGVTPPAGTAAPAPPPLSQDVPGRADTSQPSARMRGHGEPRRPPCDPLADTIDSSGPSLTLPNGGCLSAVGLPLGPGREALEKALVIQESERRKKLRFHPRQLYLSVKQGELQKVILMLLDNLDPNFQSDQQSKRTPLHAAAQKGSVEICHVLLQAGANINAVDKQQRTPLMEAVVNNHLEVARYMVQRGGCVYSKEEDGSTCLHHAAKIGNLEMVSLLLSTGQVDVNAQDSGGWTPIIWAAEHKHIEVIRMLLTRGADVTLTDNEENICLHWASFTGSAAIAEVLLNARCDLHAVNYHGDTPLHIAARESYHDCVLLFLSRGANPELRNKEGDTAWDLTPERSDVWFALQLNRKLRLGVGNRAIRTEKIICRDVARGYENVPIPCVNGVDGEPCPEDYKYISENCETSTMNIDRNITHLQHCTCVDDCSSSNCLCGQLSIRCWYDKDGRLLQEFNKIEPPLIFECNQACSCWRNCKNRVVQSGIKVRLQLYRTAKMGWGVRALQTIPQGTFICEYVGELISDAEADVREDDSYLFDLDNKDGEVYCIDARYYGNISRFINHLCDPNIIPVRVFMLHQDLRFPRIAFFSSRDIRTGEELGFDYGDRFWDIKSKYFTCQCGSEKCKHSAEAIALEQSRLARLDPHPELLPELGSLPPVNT

inhibition [1]: inactive
Kd [2]: 1.13 µM
SMILES: COc1cc2c(cc1OCCCN1CCCC1)N=C(C1CCCCC1)CN=C2NC1CCN(C(C)C)CC1
Activity (MCF7): Toxic
